{"source": "ChEMBL document CHEMBL1139225", "about": "“Metabolism-based identification of a potent thrombin receptor antagonist” (J Med Chem, 2007)", "key": {"[1]": {"target": "T1, Proteinase-activated receptor 1 (Homo sapiens, UniProt P25116)", "T1 sequence (P25116 whole entry)": "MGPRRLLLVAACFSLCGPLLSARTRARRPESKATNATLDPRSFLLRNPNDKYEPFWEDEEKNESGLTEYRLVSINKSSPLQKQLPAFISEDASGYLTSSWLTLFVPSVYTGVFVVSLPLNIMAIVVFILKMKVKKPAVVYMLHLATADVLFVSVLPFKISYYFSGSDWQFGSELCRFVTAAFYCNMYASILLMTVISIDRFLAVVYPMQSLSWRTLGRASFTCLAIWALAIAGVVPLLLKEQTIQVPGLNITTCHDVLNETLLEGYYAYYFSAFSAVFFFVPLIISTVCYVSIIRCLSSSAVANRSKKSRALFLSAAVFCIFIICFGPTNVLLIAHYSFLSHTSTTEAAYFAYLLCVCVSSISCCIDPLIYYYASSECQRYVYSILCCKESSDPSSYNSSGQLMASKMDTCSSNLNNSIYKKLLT", "assay": "Displacement of [3H]haTRAP from PAR1 in human platelet membrane", "assay_type": "cell membranes"}, "[2]": {"assay": "AUC (0-24h) in cynomolgus monkey at 1 mg/kg, po", "assay_type": "ADME, organism-based, Macaca fascicularis", "set-up": "time < 24 hr, dose 1 mg/kg, route oral", "settings": "plasma", "procedure,_shortened": "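Cynomolgus monkeys received a single oral dose of 1 mg/kg in 20% HPβCD. Blood levels were followed at various time points afterwards.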"}, "[3]": {"species_on_record": "Homo sapiens", "assay": "Effect on elevation of calcium level in human CASMC", "assay_type": "functional", "procedure,_shortened": "(§1)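 Human coronary artery smooth muscle cells were loaded with the fluorescent calcium dye Fluo-3, and intracellular calcium was read on a fluorometric imaging plate reader. Thrombin served as the agonist in the inhibition format. For the agonist check, cells were treated with the compound alone.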"}, "[4]": {"assay": "Inhibition of thrombin-stimulated [3H]thymidine incorporation in human CASMC", "assay_type": "functional", "procedure,_shortened": "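Human coronary artery smooth muscle cells were stimulated with thrombin. [3H]thymidine incorporation was measured, and an apparent Ki was derived.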"}, "[5]": {"tested_on": "Platelet", "assay": "Inhibition of haTRAP-induced platelet aggregation in cynomolgus monkey at 3 mg/kg", "assay_type": "functional, organism-based", "set-up": "dose 3 mg/kg", "settings": "Macaca fascicularis", "procedure,_shortened": "(§2)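 Ex-vivo assay in cynomolgus monkeys. The compound was given orally as a single dose (1 mg/kg or 3 mg/kg in 20% HPβCD). Platelet aggregation induced by haTRAP was then measured in samples taken after dosing, at time points up to 24 h.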"}, "[6]": {"assay": "Cmax in Sprague-Dawley rat at 300 mg/kg, po after 1 day", "assay_type": "ADME, organism-based", "set-up": "dose 300 mg/kg, route oral", "settings": "in vivo", "procedure,_shortened": "(§3)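 Fed male Sprague Dawley rats, four per group, given the compound orally once daily for 10 consecutive days in 0.4% methylcellulose (100 and 300 mg/kg groups). On day 1 and day 10, plasma concentrations of parent and hydroxylated metabolites were measured at 1, 2, 4, 8, 12 and 24 h, giving AUC(0-24 h) and Cmax.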"}, "[7]": {"assay": "Inhibition of haTRAP-induced human platelet aggregation", "assay_type": "functional, cell-based", "procedure,_shortened": "(§4)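 Washed platelets from healthy human donors who had been aspirin-free for 7 days were preincubated with the compound for 1 h. Aggregation was then triggered by 0.3 µM haTRAP, or by ADP for the specificity test. IC50 was derived for the haTRAP response.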"}, "[8]": {"assay": "Cmax in Sprague-Dawley rat at 300 mg/kg, po after 10 days", "assay_type": "ADME, organism-based", "set-up": "dose 300 mg/kg, route oral", "settings": "in vivo", "procedure,_shortened": "as §3"}, "[9]": {"tested_on": "Platelet", "assay": "Inhibition of haTRAP-induced platelet aggregation in cynomolgus monkey at 1 mg/kg after 6 hrs", "assay_type": "functional, organism-based", "set-up": "dose 1 mg/kg", "settings": "Macaca fascicularis", "procedure,_shortened": "as §2"}, "[10]": {"assay": "Bioavailability in cynomolgus monkey", "assay_type": "ADME, organism-based, Macaca fascicularis", "settings": "in vivo"}, "[11]": {"target": "Cytochrome P450 2C19 (Homo sapiens, UniProt P33261)", "sequence (P33261 whole entry)": "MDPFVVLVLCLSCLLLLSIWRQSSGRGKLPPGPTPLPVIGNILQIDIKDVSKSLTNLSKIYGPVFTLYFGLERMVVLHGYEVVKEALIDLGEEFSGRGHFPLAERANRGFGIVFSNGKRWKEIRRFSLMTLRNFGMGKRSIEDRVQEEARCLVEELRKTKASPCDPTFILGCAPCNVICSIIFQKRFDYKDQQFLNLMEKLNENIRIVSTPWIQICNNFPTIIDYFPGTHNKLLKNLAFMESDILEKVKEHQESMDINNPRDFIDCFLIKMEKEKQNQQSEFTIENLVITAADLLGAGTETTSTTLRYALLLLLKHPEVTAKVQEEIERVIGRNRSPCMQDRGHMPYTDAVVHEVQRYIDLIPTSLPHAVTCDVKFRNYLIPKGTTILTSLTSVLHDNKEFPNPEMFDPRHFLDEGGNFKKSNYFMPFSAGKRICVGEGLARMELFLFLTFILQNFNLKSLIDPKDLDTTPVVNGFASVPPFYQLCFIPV", "assay": "Inhibition of cytochrome P450 2C19 in human liver microsomes up to 10 uM", "assay_type": "ADME, Microsome", "procedure,_shortened": "(§5)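 Human liver microsomes. The compound was tested at concentrations up to 10 µM for inhibition of CYP2D6, 3A4, 2C9 and 2C19.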"}, "[12]": {"assay": "Inhibition of thrombin-mediated activation of calcium transients in human CASMC", "assay_type": "functional", "procedure,_shortened": "as §1"}, "[13]": {"assay": "Oral absorption in cynomolgus monkey", "assay_type": "ADME, organism-based, Macaca fascicularis", "settings": "in vivo"}, "[14]": {"assay": "AUC (0-24h) in Sprague-Dawley rat at 300 mg/kg, po after 10 days", "assay_type": "ADME, organism-based", "set-up": "time < 24 hr, dose 300 mg/kg, route oral", "settings": "plasma", "procedure,_shortened": "as §3"}, "[15]": {"tested_on": "Platelet", "assay": "Inhibition of ADP-induced human platelet aggregation", "assay_type": "functional, cell-based", "procedure,_shortened": "as §4"}, "[16]": {"target": "Cytochrome P450 2C9 (Homo sapiens, UniProt P11712)", "sequence (P11712 whole entry)": "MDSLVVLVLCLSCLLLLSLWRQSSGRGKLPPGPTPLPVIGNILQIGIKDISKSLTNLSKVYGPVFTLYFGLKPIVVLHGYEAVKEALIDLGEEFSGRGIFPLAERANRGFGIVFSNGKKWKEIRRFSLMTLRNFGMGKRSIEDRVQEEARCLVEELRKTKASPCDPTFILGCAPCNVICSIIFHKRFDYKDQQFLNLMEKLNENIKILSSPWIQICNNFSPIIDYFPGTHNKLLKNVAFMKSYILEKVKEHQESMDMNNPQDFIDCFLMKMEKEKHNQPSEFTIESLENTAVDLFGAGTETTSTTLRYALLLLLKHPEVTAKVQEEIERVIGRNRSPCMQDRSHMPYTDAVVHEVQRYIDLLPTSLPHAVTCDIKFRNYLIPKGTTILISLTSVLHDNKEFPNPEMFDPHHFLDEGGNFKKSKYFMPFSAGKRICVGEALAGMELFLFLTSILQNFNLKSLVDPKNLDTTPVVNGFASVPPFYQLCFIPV", "assay": "Inhibition of cytochrome P450 2C9 in human liver microsomes up to 10 uM", "assay_type": "ADME, Microsome", "procedure,_shortened": "as §5"}, "[17]": {"assay": "AUC (0-6h) in rat after oral administration", "assay_type": "ADME, organism-based", "set-up": "time < 6 hr, route oral", "settings": "plasma"}, "[18]": {"assay": "AUC (0-24h) in Sprague-Dawley rat at 300 mg/kg, po after 1 day", "assay_type": "ADME, organism-based", "set-up": "time < 24 hr, dose 300 mg/kg, route oral", "settings": "plasma", "procedure,_shortened": "as §3"}, "[19]": {"assay": "Inhibition of haTRAP-induced platelet aggregation in cynomolgus monkey at 1 mg/kg after 24 hr", "assay_type": "functional", "settings": "Macaca fascicularis", "procedure,_shortened": "as §2"}, "[20]": {"target": "Cytochrome P450 3A4 (Homo sapiens, UniProt P08684)", "sequence (P08684 whole entry)": "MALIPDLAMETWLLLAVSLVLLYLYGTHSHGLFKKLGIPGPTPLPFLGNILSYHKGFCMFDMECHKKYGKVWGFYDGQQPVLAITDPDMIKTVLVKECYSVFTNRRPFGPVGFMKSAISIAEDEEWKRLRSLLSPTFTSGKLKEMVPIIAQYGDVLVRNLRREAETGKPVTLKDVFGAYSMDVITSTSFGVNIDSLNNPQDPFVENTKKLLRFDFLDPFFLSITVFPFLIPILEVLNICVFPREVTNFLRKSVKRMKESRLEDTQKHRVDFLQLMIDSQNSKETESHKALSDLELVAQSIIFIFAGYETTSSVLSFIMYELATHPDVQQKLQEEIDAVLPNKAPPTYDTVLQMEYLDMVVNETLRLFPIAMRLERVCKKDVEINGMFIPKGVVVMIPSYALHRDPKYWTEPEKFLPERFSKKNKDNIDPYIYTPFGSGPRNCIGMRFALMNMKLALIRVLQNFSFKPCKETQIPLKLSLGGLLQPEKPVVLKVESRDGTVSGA", "assay": "Inhibition of cytochrome P450 3A4 in human liver microsomes up to 10 uM", "assay_type": "ADME, Microsome", "procedure,_shortened": "as §5"}, "[21]": {"target": "Cytochrome P450 2D6 (Homo sapiens, UniProt P10635)", "sequence (P10635 whole entry)": "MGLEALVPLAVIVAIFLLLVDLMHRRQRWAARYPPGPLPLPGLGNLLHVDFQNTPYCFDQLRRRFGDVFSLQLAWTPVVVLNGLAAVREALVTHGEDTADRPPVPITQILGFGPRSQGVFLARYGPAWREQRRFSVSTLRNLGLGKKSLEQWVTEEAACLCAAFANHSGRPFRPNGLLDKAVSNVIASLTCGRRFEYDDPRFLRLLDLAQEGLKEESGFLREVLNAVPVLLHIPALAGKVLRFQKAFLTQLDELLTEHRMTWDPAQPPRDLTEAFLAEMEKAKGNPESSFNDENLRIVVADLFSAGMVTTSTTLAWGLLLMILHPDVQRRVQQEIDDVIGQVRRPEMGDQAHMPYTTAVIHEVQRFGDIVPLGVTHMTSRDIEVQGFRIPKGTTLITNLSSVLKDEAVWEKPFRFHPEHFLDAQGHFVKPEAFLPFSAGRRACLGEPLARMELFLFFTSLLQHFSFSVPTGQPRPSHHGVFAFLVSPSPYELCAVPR", "assay": "Inhibition of cytochrome P450 2D6 in human liver microsomes up to 10 uM", "assay_type": "ADME, Microsome", "procedure,_shortened": "as §5"}, "[22]": {"assay": "Plasma concentration in cynomolgus monkey at 24 hrs", "assay_type": "ADME, organism-based, Macaca fascicularis", "procedure,_shortened": "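Cynomolgus monkeys were given an oral dose of 3 mg/kg in 0.4% methylcellulose. Plasma was sampled at 6 and 24 h and analysed by LC-MS/MS.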"}}, "note": "Active and inactive are the calls of the source. No cut-off for these calls is given here."}
{"compound": "C[C@H]1OC(=O)[C@@H]2C[C@H]3[C@@H](CCC[C@H]3O)[C@H](/C=C/c3ccc(-c4cccc(C(F)(F)F)c4)cn3)[C@H]12", "values": [{"measurement": "IC50", "setting": "[1]", "value": 28, "unit": "nM"}]}
{"compound": "C[C@H]1OC(=O)[C@@H]2C[C@@H]3CC(F)(F)CC[C@H]3[C@H](/C=C/c3ccc(-c4cccc(F)c4)cn3)[C@H]12", "values": [{"measurement": "IC50", "setting": "[1]", "value": 15, "unit": "nM"}]}
{"compound": "C[C@H]1OC(=O)[C@@H]2C[C@@H]3C[C@H](O)CC[C@H]3[C@H](/C=C/c3ccc(-c4ccccc4F)cn3)[C@H]12", "values": [{"measurement": "IC50", "setting": "[1]", "value": 72, "unit": "nM"}]}
{"compound": "C[C@H]1OC(=O)[C@@H]2C[C@@H]3CC(=O)CC[C@H]3[C@H](/C=C/c3ccc(-c4cccc(C(F)(F)F)c4)cn3)[C@H]12", "values": [{"measurement": "AUC(0-t) at 24 h", "setting": "[2]", "value": 31, "unit": "ng·h/mL"}]}
{"compound": "C[C@H]1OC(=O)[C@@H]2C[C@@H]3CC[C@@H](O)C[C@H]3[C@H](/C=C/c3ccc(-c4cccc(C(F)(F)F)c4)cn3)[C@H]12", "values": [{"measurement": "IC50", "setting": "[1]", "value": 481, "unit": "nM"}]}
{"compound": "C[C@H]1OC(=O)[C@@H]2C[C@@H]3CC(F)(F)CC[C@H]3[C@H](/C=C/c3ccc(-c4ccccc4F)cn3)[C@H]12", "values": [{"measurement": "IC50", "setting": "[1]", "value": 28, "unit": "nM"}]}
{"compound": "C[C@H]1OC(=O)[C@@H]2C[C@@H]3C[C@H](O)CC[C@H]3[C@H](/C=C/c3ccc(-c4cccc(C(F)(F)F)c4)cn3)[C@H]12", "values": [{"measurement": "Activity", "setting": "[3]", "value": "inactive"}, {"measurement": "Ki", "setting": "[4]", "value": 22, "unit": "nM"}, {"measurement": "Activity", "setting": "[5]", "value": "Active"}, {"measurement": "IC50", "setting": "[1]", "value": 17, "unit": "nM"}, {"measurement": "Ki", "setting": "[1]", "value": 11, "unit": "nM"}, {"measurement": "Cmax", "setting": "[6]", "value": 58000, "unit": "ng/mL"}, {"measurement": "IC50", "setting": "[7]", "value": 60, "unit": "nM"}, {"measurement": "Cmax", "setting": "[8]", "value": 25000, "unit": "ng/mL"}, {"measurement": "Activity", "setting": "[9]", "value": "Active"}, {"measurement": "bioavailability", "setting": "[10]", "value": 89, "unit": "%"}, {"measurement": "Activity", "setting": "[11]", "value": "Not Active"}, {"measurement": "Ki", "setting": "[12]", "value": 85, "unit": "nM"}, {"measurement": "Fa", "setting": "[13]", "value": 92, "unit": "%"}, {"measurement": "AUC(0-t) at 24 h", "setting": "[2]", "value": 3060, "unit": "ng·h/mL"}, {"measurement": "AUC at 24 h", "setting": "[14]", "value": 41000, "unit": "ng·h/mL"}, {"measurement": "Activity", "setting": "[15]", "value": "inactive"}, {"measurement": "Activity", "setting": "[16]", "value": "Not Active"}, {"measurement": "AUC(0-t) at 6 h", "setting": "[17]", "value": 6130, "unit": "ng·h/mL"}, {"measurement": "AUC(0-t) at 24 h", "setting": "[18]", "value": 93000, "unit": "ng·h/mL"}, {"measurement": "inhibition in vivo at 1 mg/kg", "setting": "[19]", "value": 60, "unit": "%"}, {"measurement": "Activity", "setting": "[20]", "value": "Not Active"}, {"measurement": "Activity", "setting": "[21]", "value": "Not Active"}]}
{"compound": "C[C@H]1OC(=O)[C@@H]2C[C@H]3[C@@H](CCC[C@@H]3O)[C@H](/C=C/c3ccc(-c4cccc(C(F)(F)F)c4)cn3)[C@H]12", "values": [{"measurement": "concentration at 24 h", "setting": "[22]", "value": 160, "unit": "ng/mL"}, {"measurement": "IC50", "setting": "[1]", "value": 41, "unit": "nM"}, {"measurement": "Cmax", "setting": "[6]", "value": 29000, "unit": "ng/mL"}, {"measurement": "Cmax", "setting": "[8]", "value": 79000, "unit": "ng/mL"}, {"measurement": "AUC at 24 h", "setting": "[14]", "value": 150000, "unit": "ng·h/mL"}, {"measurement": "AUC(0-t) at 6 h", "setting": "[17]", "value": 5760, "unit": "ng·h/mL"}, {"measurement": "AUC(0-t) at 24 h", "setting": "[18]", "value": 49000, "unit": "ng·h/mL"}]}
{"compound": "Cc1cccc(-c2ccc(/C=C/[C@H]3[C@@H]4CC[C@@H](O)C[C@H]4C[C@H]4C(=O)O[C@H](C)[C@@H]34)nc2)c1", "values": [{"measurement": "IC50", "setting": "[1]", "value": 147, "unit": "nM"}]}
{"compound": "Cc1ccccc1-c1ccc(/C=C/[C@H]2[C@@H]3CC[C@@H](O)C[C@H]3C[C@H]3C(=O)O[C@H](C)[C@@H]23)nc1", "values": [{"measurement": "IC50", "setting": "[1]", "value": 70, "unit": "nM"}]}
{"compound": "C[C@H]1OC(=O)[C@@H]2C[C@@H]3C[C@H](O)CC[C@H]3[C@H](/C=C/c3ccc(-c4ccc(F)cc4)cn3)[C@H]12", "values": [{"measurement": "IC50", "setting": "[1]", "value": 829, "unit": "nM"}]}
{"compound": "C[C@H]1OC(=O)[C@@H]2C[C@@H]3C[C@H](O)CC[C@H]3[C@H](/C=C/c3ccc(-c4cccc(Cl)c4Cl)cn3)[C@H]12", "values": [{"measurement": "IC50", "setting": "[1]", "value": 16.5, "unit": "nM"}]}
